Test results: ChEMBL document CHEMBL1759852, “A comparative study of proapoptotic potential of cyano analogues of boswellic acid and 11-keto-boswellic acid” (Eur J Med Chem, 2011)
The source made the active and inactive calls. The rule behind the calls is not given here.

Legend:
[1] = tested on: HeLa; test: Cytotoxicity against human HeLa cells after 48 hrs by MTT assay; assay type: functional, cell-based
Procedure, shortened: (§1)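 HL-60 (2 × 10^4/200 μl) or HeLa (1 × 10^4/200 μl) in RPMI-1640/MEM, 10% FCS, 37 °C, 5% CO2; treated 0.1–50 μM for 48 h, DMSO vehicle <0.2%. MTT added final 3 h; formazan dissolved in DMSO, OD 570 nm (reference 620 nm). IC50 as 50% viability versus untreated control; three experiments, CV <10%.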

[2] = tested on: HL-60; test: Cytotoxicity against human HL60 cells after 48 hrs by MTT assay; assay type: functional, cell-based; conditions: HL-60, 48 h; procedure, shortened: as §1
[3] = tested on: HL-60; test: Induction of apoptosis in human HL60 cells assessed as late apoptotic cells at 0.3 uM after 6 hrs using Annexin-V-FITC/propidium iodide staining by flow cytometry (reference value: 1%); assay type: functional
Procedure, shortened: (§2)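 HL-60 cells (1 × 10^6/ml) treated 6 h at varied concentrations; camptothecin 4 μM 6 h positive control. AnnexinV-FITC and propidium iodide staining per kit; FL-1 versus FL-2 flow cytometry with quadrant statistics for apoptotic and necrotic populations; representative of three experiments.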

[4] = tested on: HL-60; test: Cell cycle arrest in human HL60 cells assessed as accumulation at sub-G1 phase at 4 uM after 18 hrs by flow cytometry relative to control; assay type: functional
Procedure, shortened: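 HL-60 cells at 1 × 10^6/ml exposed 18 h; camptothecin 4 μM for 6 h as positive control. Cells pelleted 160 × g 5 min, PBS-washed, fixed in cold 70% alcohol overnight at −20 °C, RNase (400 μg/ml) digested, PI-stained; flow cytometry, hypo-diploid (<2n DNA) sub-G0/G1 fraction scored as apoptotic.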

[5] = tested on: HL-60; test: Induction of apoptosis in human HL60 cells assessed as late apoptotic cells at 4 uM after 6 hrs using Annexin-V-FITC/propidium iodide staining by flow cytometry (reference value: 1%); assay type: functional; procedure, shortened: as §2
[6] = tested on: HL-60; test: Induction of apoptosis in human HL60 cells assessed as late apoptotic cells at 1 uM after 6 hrs using Annexin-V-FITC/propidium iodide staining by flow cytometry (reference value: 1%); assay type: functional; procedure, shortened: as §2
[7] = tested on: HL-60; test: Induction of apoptosis in human HL60 cells assessed as DNA ladder formation at 1 uM after 9 hrs by agarose gel electrophoresis; assay type: functional, cell-based
Procedure, shortened: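 HL-60 cells (2 × 10^6) treated 9 h; untreated negative control, camptothecin 4 μM positive control. Cells washed in PBS with 10 mM EDTA, lysed, genomic DNA extracted, precipitated, washed in 80% alcohol, dissolved in TE; run on 1.6% agarose at 50 V, ethidium bromide stained for laddering.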

[8] = tested on: HL-60; test: Induction of apoptosis in human HL60 cells assessed as early apoptotic cells at 4 uM after 6 hrs using Annexin-V-FITC/propidium iodide staining by flow cytometry (reference value: 6%); assay type: functional; procedure, shortened: as §2
[9] = tested on: HL-60; test: Induction of apoptosis in human HL60 cells assessed as late apoptotic cells at 2 uM after 6 hrs using Annexin-V-FITC/propidium iodide staining by flow cytometry (reference value: 1%); assay type: functional; procedure, shortened: as §2
[10] = tested on: HL-60; test: Induction of apoptosis in human HL60 cells assessed as nuclear condensation and blebbing at 0.5 to 2 uM after 9 hrs Hoechst 33258 staining by fluorescence microscopy; assay type: functional, cell-based
Procedure, shortened: (§3)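 HL-60 cells (2 × 10^6/3 ml) treated 9 h, washed twice in PBS, fixed and stained with Hoechst 33258; nuclear morphology and apoptotic bodies examined by inverted fluorescence microscopy.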

[11] = tested on: HL-60; test: Induction of apoptosis in human HL60 cells assessed as increase in scattered apoptotic bodies formation at 0.5 uM after 9 hrs using Hoechst 33258 staining by fluorescence microscopy; assay type: functional, cell-based; procedure, shortened: as §3
[12] = tested on: HL-60; test: Induction of apoptosis in human HL60 cells assessed as induction of morphological changes after 9 hrs by scanning electron microscopy; assay type: functional, cell-based
Procedure, shortened: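 HL-60 seeded 2 × 10^5/ml in medium with 10% FCS, treated at 0.5 and 2 μM (DMSO stock; vehicle-only controls) for 9 h at 37 °C. Fixed 2.5% glutaraldehyde in 0.1 M phosphate pH 7.2 at 4 °C 1 h, post-fixed 1% OsO4 1 h, acetone-dehydrated, critical-point dried, gold-coated; surface ultrastructure by scanning electron microscopy.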

[13] = tested on: HL-60; test: Induction of apoptosis in human HL60 cells assessed as early apoptotic cells at 1 uM after 6 hrs using Annexin-V-FITC/propidium iodide staining by flow cytometry (reference value: 6%); assay type: functional; procedure, shortened: as §2
[14] = tested on: HL-60; test: Induction of apoptosis in human HL60 cells assessed as early apoptotic cells at 2 uM after 6 hrs using Annexin-V-FITC/propidium iodide staining by flow cytometry (reference value: 6%); assay type: functional; procedure, shortened: as §2
[15] = tested on: HL-60; test: Induction of apoptosis in human HL60 cells assessed as early apoptotic cells at 0.3 uM after 6 hrs using Annexin-V-FITC/propidium iodide staining by flow cytometry (reference value: 6%); assay type: functional; procedure, shortened: as §2

CCCCOC(=O)[C@@]1(C)c2oncc2C[C@@]2(C)[C@H]1CC[C@]1(C)[C@@H]2C(=O)C=C2[C@@H]3[C@@H](C)[C@H](C)CC[C@]3(C)CC[C@]21C
IC50 [1]: > 50 µM
IC50 [2]: 33 µM

CCCCOC(=O)[C@@]1(C)[C@H](O)CC[C@@]2(C)[C@H]1CC[C@]1(C)[C@@H]2C(=O)C=C2[C@@H]3[C@@H](C)[C@H](C)CC[C@]3(C)CC[C@]21C
IC50 [1]: 50 µM
IC50 [2]: 34 µM

CC(=O)O[C@@H]1CC[C@@]2(C)[C@@H](CC[C@]3(C)[C@@H]2CC=C2[C@@H]4[C@@H](C)[C@H](C)CC[C@]4(C)CC[C@]23C)[C@@]1(C)C(=O)O
IC50 [1]: 22 µM
IC50 [2]: 10 µM

CC(=O)O[C@@H]1CC[C@@]2(C)[C@@H](CC[C@]3(C)[C@@H]2C(=O)C=C2[C@@H]4[C@@H](C)[C@H](C)CC[C@]4(C)CC[C@]23C)[C@@]1(C)C(=O)O [AKBA]
IC50 [1]: 31 µM
IC50 [2]: 11 µM

CCCCOC(=O)[C@@]1(C)C(=O)C(C#N)C[C@]2(C)[C@H]3C(=O)C=C4[C@@H]5[C@@H](C)[C@H](C)CC[C@]5(C)CC[C@@]4(C)[C@]3(C)CC[C@@H]12 (some centres undefined)
IC50 [1]: 17 µM
IC50 [2]: 11 µM

C[C@H]1[C@H](C)CC[C@]2(C)CC[C@]3(C)C(=CC(=O)[C@@H]4[C@@]5(C)CC[C@@H](O)[C@](C)(C(=O)O)[C@@H]5CC[C@]43C)[C@H]12 [11-KETO BOSWELLIC ACID]
IC50 [1]: 50 µM
IC50 [2]: 32 µM

CCCCOC(=O)[C@@]1(C)C(=O)/C(=C\O)C[C@]2(C)[C@H]3C(=O)C=C4[C@@H]5[C@@H](C)[C@H](C)CC[C@]5(C)CC[C@@]4(C)[C@]3(C)CC[C@@H]12
IC50 [1]: > 50 µM
IC50 [2]: 5 µM

CCCCOC(=O)[C@@]1(C)C(=O)CC[C@]2(C)[C@H]3C(=O)C=C4[C@@H]5[C@@H](C)[C@H](C)CC[C@]5(C)CC[C@@]4(C)[C@]3(C)CC[C@@H]12
IC50 [1]: > 50 µM
IC50 [2]: > 50 µM

C[C@H]1[C@H](C)CC[C@]2(C)CC[C@]3(C)C(=CC[C@@H]4[C@@]5(C)CC(C(N)=O)[C@H](O)[C@](C)(N=C=O)[C@@H]5CC[C@]43C)[C@H]12 (some centres undefined)
IC50 [1]: > 50 µM
IC50 [2]: > 50 µM

C[C@H]1[C@H](C)CC[C@]2(C)CC[C@]3(C)C(=CC[C@@H]4[C@@]5(C)CC(C(N)=O)[C@H](O)[C@](C)(C(=O)O)[C@@H]5CC[C@]43C)[C@H]12 (some centres undefined)
IC50 [1]: > 50 µM
IC50 [2]: > 50 µM

C[C@H]1[C@H](C)CC[C@]2(C)CC[C@]3(C)C(=CC[C@@H]4[C@@]5(C)CC[C@@H](O)[C@](C)(C(=O)O)[C@@H]5CC[C@]43C)[C@H]12 [BOSWELLIC ACID]
IC50 [1]: 35 µM
IC50 [2]: 24 µM

CCCCOC(=O)[C@@]1(C)C(=O)C(C#N)C[C@]2(C)[C@H]3CC=C4[C@@H]5[C@@H](C)[C@H](C)CC[C@]5(C)CC[C@@]4(C)[C@]3(C)CC[C@@H]12 (some centres undefined)
IC50 [1]: 35 µM
IC50 [2]: 14 µM

CCCCOC(=O)[C@@]1(C)C(=O)C(C#N)=C[C@]2(C)[C@H]3C(=O)C=C4[C@@H]5[C@@H](C)[C@H](C)CC[C@]5(C)CC[C@@]4(C)[C@]3(C)CC[C@@H]12
Activity [3]: 3%
Activity [4]: 96%
Activity [5]: 1%
Activity [6]: 2%
Activity [7]: Active
Activity [8]: 26%
Activity [9]: 1%
IC50 [1]: 3 µM
Activity [10]: Active
Activity [11]: Active
Activity [12]: Dose-dependent effect
Activity [13]: 20%
Activity [14]: 24%
IC50 [2]: 0.67 µM
Activity [15]: 15%
